DAGLB inhibitor – DAGLB lipase inhibitors, primary screen, biochemical, fluorescence, HTS; Diacylglycerol lipase-beta (Homo sapiens), Q8NCG7; HEK293T DAGLB membrane lysate, EnzChek fluorogenic substrate; 340,000 compounds, 0.059% hits; AID 504411, 2011; inhibition, % at 5.17 µM; in the data active means inhibition above about 34%;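 further: 0% = enzyme with vehicle and 100% = wells lacking enzyme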
GPR7 antag – GPR7 receptor antagonists, primary screen, cell-based, fluorescence, single concentration. Neuropeptides B/W receptor type 1 (Homo sapiens), P48145. GPR7-expressing cells, fluorescence antagonist assay. inhibition, % at 4.4 µM. 290,000 compounds, 1.1% hits; in the data active means inhibition above about 16%, passing the limit was not always enough;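 further: cells stimulated with the agonist NPW; 0% = agonist with vehicle and 100% = vehicle without agonist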
Target sequence (P48145 whole entry, looked up): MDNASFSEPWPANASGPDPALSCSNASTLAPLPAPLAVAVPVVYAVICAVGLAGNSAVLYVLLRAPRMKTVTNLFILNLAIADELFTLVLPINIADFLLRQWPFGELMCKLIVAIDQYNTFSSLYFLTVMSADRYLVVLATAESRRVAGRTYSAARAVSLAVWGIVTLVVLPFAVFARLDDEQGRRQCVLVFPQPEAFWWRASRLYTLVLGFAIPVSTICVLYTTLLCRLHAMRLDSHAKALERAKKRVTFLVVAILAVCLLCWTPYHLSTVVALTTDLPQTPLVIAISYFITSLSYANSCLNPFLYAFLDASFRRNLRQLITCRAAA
TAAR1 antag – human TAAR1 antagonists, primary screen, Fluo-8 calcium fluorescence, CHO RD-HGA16 cells; Trace amine-associated receptor 1 (Homo sapiens), Q96RJ0; antagonist; inhibition, % at 3 µM; 360,000 compounds, 1.5% hits; AID 624466, 2012;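 active means inhibition above a per-plate cutoff, the mean inhibition of test compounds on that plate plus 3 SD, cut at about 49% in these data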;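 further: 0% = DMSO plus EC80 beta-PEA response and 100% = DMSO alone without agonist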
Target sequence (Q96RJ0 whole entry, looked up): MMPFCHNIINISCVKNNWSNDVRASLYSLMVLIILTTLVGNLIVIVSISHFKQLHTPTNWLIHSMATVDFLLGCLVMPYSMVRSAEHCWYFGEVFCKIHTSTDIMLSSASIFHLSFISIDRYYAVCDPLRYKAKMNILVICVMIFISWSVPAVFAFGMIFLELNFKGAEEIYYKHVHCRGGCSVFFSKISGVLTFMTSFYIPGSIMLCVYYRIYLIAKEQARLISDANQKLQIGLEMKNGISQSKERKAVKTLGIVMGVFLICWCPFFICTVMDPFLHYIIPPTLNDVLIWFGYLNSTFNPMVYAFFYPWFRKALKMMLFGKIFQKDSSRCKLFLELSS
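System: RD-HGA16 CHO cells with stable hTAAR1 and Gα16 | Probe or stimulus: EC80 β-phenethylamine stimulus | Dosing: 3 µM, single point | Times: Dye loading 75 min at 37 °C, then 30 min room temperature | Measured by: Fluo-8 calcium-sensitive fluorescence | Read-out basis: % inhibition of agonist calcium response | Replicates: n of 1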
TAAR1 agonist – human TAAR1 agonists, primary screen, Fluo-8 calcium fluorescence, CHO RD-HGA16 cells. Trace amine-associated receptor 1 (Homo sapiens), Q96RJ0. vehicle wells 0%, saturating PEA agonist 100%. activation, % at 3 µM. 360,000 compounds, 0.99% hits;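 active means activation above the mean activation of all test compounds in the run plus 3 SD, cut at about 38% in these data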
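Signal – calcium-sensitive Fluo-8 signal, excitation 470-495, emission 515-575 nm · System – RD-HGA16 (CHO) cells co-expressing Gα16 and hTAAR1 · Incubation – 17-24 h seeding, 75 min 37 °C dye, 30 min RT · Compound dosing – 3 µM single concentration · Repeats – no replicates (n 1)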
MPTP inh – mitochondrial permeability transition pore inhibitors, primary screen, biochemical, isolated mouse mitochondria, absorbance; inhibition, % at 10 µM; 360,000 compounds, 1.4% hits; Ca2+ swelling absorbance, 30 min;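 active means inhibition of 50% or more, scaled per plate between neutral and stimulator controls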;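 further: 0% = DMSO wells given calcium and 100% = 1 mM EGTA wells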
TAAR1 ag confirm – human TAAR1 agonists, retest of hits, confirmation, Fluo-8 calcium fluorescence, CHO RD-HGA16 cells | shares compounds with TAAR1 agonist | activation, % at 3 µM | 2,400 compounds, 82% hits | scaled: DMSO 0%, maximal phenethylamine 100% | AID 651783, 2012;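 active means activation above a cutoff set at the run's mean compound activation plus 3 SD, cut at about 39% in these data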
Ga16 ag counter – nonselective calcium mobilization agonists, CHO-Ga16 cells, counter-screen for hTAAR1 agonist project, cell-based, fluorescence, CHO-Ga16 parental line; shares compounds with TAAR1 agonist; Fluo-8 calcium fluorescence; normalized to maximal ATP response, DMSO zero; activation, % at 3 µM; 2,400 compounds, 50% hits; AID 651787, 2012;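 active means activation above the run cutoff, the mean activation over all tested wells plus 3 SD, cut at about 12% in these data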;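 further: 0% = DMSO wells and 100% = maximal ATP response on the peak over basal ratio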
TAAR1 desensitize – TAAR1 desensitization by agonist hits, confirmation, counter-screen for TAAR1 agonist project, cell-based, fluorescence, tachyphylaxis | 2,400 compounds, 46% hits | shares compounds with TAAR1 agonist | AID 651951, 2012 | CHO RD-HGA16 hTAAR1, Fluo-8 calcium, beta-PEA response inhibition | inhibition, % at 3 µM;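 active means inhibition above the run cutoff, the mean inhibition of all test compounds plus 3 SD, cut at about 49% in these data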;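 further: beta-PEA stimulus applied at its EC80; loss of beta-PEA calcium signal after compound pretreatment read as receptor desensitization; 0% = DMSO with beta-PEA at EC80 and 100% = DMSO alone without agonist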
Ga16 nonsel ant – inhibition of ATP-evoked calcium response in CHO-Ga16 cells, counter-screen for TAAR1 agonist project, cell-based, fluorescence | shares compounds with TAAR1 agonist | CHO-Ga16 ATP-induced calcium, Fluo-8 fluorescence | inhibition, % at 3 µM | 2,400 compounds, 39% hits | AID 651952, 2012;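 active means inhibition above the plate's mean compound inhibition plus 3 SD, computed per plate, cut at about 22% in these data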;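 further: 0% = EC80 ATP with DMSO and 100% = DMSO wells without ATP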
* hit, by the source's call; / = not tested or not shown. A selection: hits, their analogues and other compounds. The true share with any hit is near 4%.

SMILES | DAGLB inhibitor | GPR7 antag | TAAR1 antag | TAAR1 agonist | MPTP inh | TAAR1 ag confirm | Ga16 ag counter | TAAR1 desensitize | Ga16 nonsel ant
Cc1ccc2c(c1)N(CC(=O)NCC(C)c1ccccc1)C(=O)c1cccnc1O2 (centres undefined) | 1.1 | 1.6 | 47.2 | 55.8* | 1.2 | 74.1* | 2.5 | 49.8* | 10.3
O=C(CSc1nccc(=O)[nH]1)N1CCc2ccccc2C1 | -3.5 | -0.8 | / | / | -0.2 | / | 1.0 | / | 6.5
CC(C)CN1CC(C)C(=O)N(c2ccccc2)C1=O (centres undefined) | -0.5 | / | 21.2 | 62.9* | -1.7 | 2.2 | 3.0 | 8.2 | 5.5
O=C(O)c1ccccc1-c1ccc([N+](=O)[O-])cc1Cl | -0.2 | / | -24.1 | 3.4 | -0.3 | / | / | / | /
CCCNS(=O)(=O)c1ccc(Oc2ncc(C(F)(F)F)cc2Cl)cc1 | -6.7 | -3.5 | 39.0 | 53.2* | 7.4 | 39.6* | 22.8* | 29.4 | 17.1
Cc1nc(N)c(C#N)c(-c2ccccc2Cl)c1C | 3.7 | -15.9 | -7.8 | 73.1* | 5.5 | 65.7* | 44.2* | 5.7 | 9.2
CC(CCc1ccc(O)cc1)N(C)CCc1ccccc1 (centres undefined) | 2.4 | -5.7 | 6.4 | 48.8* | -2.6 | 61.1* | 5.0 | 5.4 | -6.3
OC1(C#Cc2c(-c3ccsc3)sc3ccccc23)CCCCC1 | / | / | 8.6 | 1.7 | / | / | / | / | /
Cc1ccc(C)c(N2CCN(S(=O)(=O)c3ccc4c(c3)CC(C)N4C(=O)C3CC3)CC2)c1 (centres undefined) | -0.1 | -1.4 | -15.8 | 0.0 | -0.5 | / | / | / | /
COc1ccc(CN2CCNC(=O)C2CC(=O)NC2Cc3ccccc3C2)c(OC)c1 (centres undefined) | 3.3 | 3.8 | -26.1 | 46.1* | 0.2 | 54.1* | 6.8 | -4.8 | 1.3
Nc1nc(SCC(=O)N2CCc3ccccc3C2)[nH]c(=O)c1-c1ccccc1 | 1.6 | 2.6 | 89.6* | 92.0* | 0.4 | 106.6* | 22.3* | 95.3* | -3.5
CC(C)n1nnnc1C1c2ccccc2C(=O)N1Cc1cccnc1 (centres undefined) | / | / | -21.4 | 4.5 | 1.1 | / | / | / | /
CCc1cc2c(nc1CC)CCCN2S(=O)(=O)c1ccc(F)cc1 | / | / | -10.2 | -1.2 | / | / | / | / | /
CC(Sc1nnc2ccccn12)C(=O)NCc1ccc2c(c1)OCO2 (centres undefined) | -1.5 | 2.4 | -10.0 | 2.6 | 0.2 | / | / | / | /
COc1cccc(CNC(=O)[C@@H]2CCCN2C(=O)[C@H]2CCCCN2C(=O)c2cccc(Cl)c2)c1 | / | / | 1.0 | 1.4 | -0.4 | / | / | / | /
CCCN1CCCCC(NC(=O)c2ccc(C)cc2C)C1=O (centres undefined) | / | / | -8.5 | 3.7 | / | / | / | / | /
COc1ccc(NC(=O)CN(C)CC(=O)Nc2cccc(F)c2)cc1S(=O)(=O)N1CCCCC1 | 4.2 | / | 12.5 | 5.9 | -1.0 | / | / | / | /
COc1cc(/C=C2/SC(=S)N(CC(=O)NNC(=O)c3ccc(F)cc3)C2=O)cc(OC)c1OC | -4.7 | / | -10.6 | 2.0 | 0.5 | / | / | / | /
COc1ccc(-c2cc(C(=O)NCCCN3CCOCC3)c3ccccc3n2)cc1OC | 0.5 | / | 1.9 | 3.7 | -1.5 | / | / | / | /
O=c1oc2ccccc2c(NCCO)c1[N+](=O)[O-] | -0.6 | -15.3 | 13.7 | 0.2 | 0.0 | / | / | / | /
O=C(CCCCCn1c(=S)[nH]c2ccc(N3CCOCC3)cc2c1=O)NCCc1ccccc1 | 4.3 | -0.4 | 22.3 | 55.2* | -12.4 | 69.7* | 2.5 | 41.7 | 10.4
CCc1ccccc1NC(=O)N1CCc2ccccc2C1 | -1.5 | -11.1 | 55.0* | 79.8* | -2.1 | 95.9* | 3.9 | 81.9* | 2.0
O=C1/C(=C\c2ccc(Br)o2)Cc2ccccc21 | -6.4 | 11.2 | 31.8 | 50.4* | -1.5 | 6.8 | 9.5 | -11.8 | -1.4
O=C(NCc1ccccc1)[C@H]1CCCN1 | / | / | -10.3 | 1.0 | / | / | / | / | /
COc1ccc(CN2C(=O)C(CC(=O)NCCc3ccccn3)CC(C(=O)N(C)C)=C2C)cc1 (centres undefined) | 0.7 | / | -5.6 | 46.4* | 2.1 | 61.8* | -0.5 | 11.7 | 4.5
SMILES | DAGLB inhibitor | GPR7 antag | TAAR1 antag | TAAR1 agonist | MPTP inh | TAAR1 ag confirm | Ga16 ag counter | TAAR1 desensitize | Ga16 nonsel ant
Nc1ncnc2c1ncn2[C@@H]1O[C@H](CNCC#Cc2ccccc2)[C@@H](O)[C@H]1O | -2.2 | / | / | / | -1.6 | / | / | / | /
Cc1nc2ccccc2n1CC(=O)NC(C)C1CC2CCC1C2 (centres undefined) | -1.2 | 4.5 | -2.4 | 2.1 | 24.9 | / | / | / | /
CCOC(=O)c1cc2c(c(-c3cccc(C#Cc4ccc(OC)c(OC)c4)c3)n1)[C@@H](CCO)N(S(=O)C(C)(C)C)C2 (some centres undefined) | / | / | 4.3 | 3.6 | 0.5 | / | / | / | /
COc1ccc(CNC(=O)c2sc(=O)n(Cc3ccccc3C)c2C)cc1 | / | / | 70.3* | 105.7* | 0.1 | 121.8* | 82.1* | 84.7* | 53.8*
CC1CCCCN1S(=O)(=O)c1ccc(C(=O)N(CCCN(C)C)c2nc3ccc(Br)cc3s2)cc1 (centres undefined) | 0.5 | 23.7 | 45.9 | 50.7* | 3.6 | 68.8* | 52.4* | 56.8* | 56.3*
CCc1ccc(/C=N/NC(=O)c2nnn(-c3nonc3N)c2C(C)C)cc1 | -3.5 | 2.0 | 80.2* | 132.9* | 0.0 | 133.6* | 101.3* | 96.1* | 59.2*
CC(C)(C)OC(=O)N1CCC(C(=O)Nc2ccc(C(=O)NCCc3ccccc3)cc2)CC1 | -7.1 | / | 44.1 | 30.9 | -1.6 | / | / | / | /
CC(C)Cn1c(SCC(=O)N2CCc3ccccc3C2)nc(O)cc1=O | 12.7 | / | / | / | -1.2 | / | 3.9 | / | 1.8
CCCCN1C(=O)/C(=C/C=C2\SCCN2C)SC1=S | 1.0 | 0.6 | 28.2 | 71.5* | 1.1 | 50.0* | 34.2* | 40.0 | 44.8*
CN(CCC#N)c1ccc(/C=C(\C#N)c2ccccn2)cc1 | 1.2 | 7.0 | 19.3 | 86.4* | 1.4 | 3.1 | 5.1 | 8.2 | 9.8
Cc1ccc(C(=O)NC(=S)NNC(=O)c2cccc([N+](=O)[O-])c2)cc1 | 3.4 | -0.9 | 16.8 | 83.5* | 6.0 | 101.2* | 75.3* | 62.0* | 35.5*
O=C(CNS(=O)(=O)c1cccs1)NCCc1ccc(Cl)cc1 | -1.1 | -3.6 | 11.6 | 3.1 | -0.5 | / | / | / | /
O=C(Nc1ccccc1)Nc1nncs1 | -1.3 | -3.5 | / | / | -1.1 | / | 3.1 | / | 6.9
COc1ccc(Cl)cc1-c1cc(C(=O)NCc2ccccc2)[nH]n1 | / | / | -9.2 | -0.8 | 1.2 | / | / | / | /

High-throughput results deposited in PubChem by several laboratories.
